According to ChEMBL document CHEMBL1137577, “Inhibitors of the interaction of a thyroid hormone receptor and coactivators: preliminary structure-activity relationships” (J Med Chem, 2007):
In brackets after ≈: the same amount, converted by molar mass. Several values for one entry are separate records, joined by “and”; a condition that tells them apart may be missing. Equal entries are not always repeated.

What was measured:
[1] = system: ARO; experiment: Cytotoxicity against human ARO cells after 48 hrs by MTS assay; type: functional; conditions: read-out: LD50 (the source's name)
[2] = target: T1, Thyroid hormone receptor beta (Homo sapiens, UniProt P10828); experiment: Displacement of labeled SRC2-2 from human TRbeta expressed in BL21 (DE3) cells FP assay; type: cell-based
T1 sequence (P10828 whole entry): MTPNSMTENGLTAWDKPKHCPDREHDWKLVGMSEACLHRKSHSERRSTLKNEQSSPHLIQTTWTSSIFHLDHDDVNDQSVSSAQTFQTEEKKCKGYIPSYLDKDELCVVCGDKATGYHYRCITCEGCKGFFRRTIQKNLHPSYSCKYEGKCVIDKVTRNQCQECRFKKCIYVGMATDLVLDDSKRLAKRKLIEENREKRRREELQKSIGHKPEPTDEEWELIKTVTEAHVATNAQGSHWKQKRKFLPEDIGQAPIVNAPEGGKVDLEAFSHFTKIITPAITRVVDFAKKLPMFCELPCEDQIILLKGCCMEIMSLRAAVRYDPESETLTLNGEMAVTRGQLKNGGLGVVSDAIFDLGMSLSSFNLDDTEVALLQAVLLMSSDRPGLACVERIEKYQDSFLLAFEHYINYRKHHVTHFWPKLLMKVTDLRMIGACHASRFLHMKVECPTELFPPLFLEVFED
In short: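 Competitive fluorescence polarization. Assay liquid was PBS containing 5% DMSO. For TRβ, hTRβ1 LBD (His6, T209-D461) was expressed in BL21 (DE3).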

[3] = system: U2OS; experiment: Cytotoxicity against human U2OS cells after 48 hrs by MTS assay; type: functional; conditions: read-out: LD50 (the source's name)
[4] = target: T2, Thyroid hormone receptor alpha (Homo sapiens, UniProt P10827); experiment: Displacement of labeled SRC2-2 from human TRalpha by FP assay
T2 sequence (P10827 whole entry): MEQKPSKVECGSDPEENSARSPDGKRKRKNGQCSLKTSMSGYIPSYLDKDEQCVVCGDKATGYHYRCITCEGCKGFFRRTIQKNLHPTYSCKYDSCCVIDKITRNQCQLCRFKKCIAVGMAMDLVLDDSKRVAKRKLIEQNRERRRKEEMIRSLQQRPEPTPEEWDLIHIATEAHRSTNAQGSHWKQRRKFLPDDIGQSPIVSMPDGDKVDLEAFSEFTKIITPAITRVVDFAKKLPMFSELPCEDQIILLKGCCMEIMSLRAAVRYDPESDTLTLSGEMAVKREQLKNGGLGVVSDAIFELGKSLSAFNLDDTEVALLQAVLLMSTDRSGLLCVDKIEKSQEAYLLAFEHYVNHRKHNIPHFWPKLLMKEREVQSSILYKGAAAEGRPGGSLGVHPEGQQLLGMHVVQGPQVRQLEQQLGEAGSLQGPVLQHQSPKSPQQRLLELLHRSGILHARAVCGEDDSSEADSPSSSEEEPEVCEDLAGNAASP

[5] = physchem; conditions: PBS
[6] = Permeability across artificial membrane at pH 7.4 by PAMPA assay

| Compound | CC50 ([1]; Homo sapiens, ARO, 48 h) [µM] | IC50 [2] [µM] | CC50 ([3]; Homo sapiens, U2OS, 48 h) [µM] | IC50 [4] | solubility [5] [µM] | Papp [6] [×10⁻⁶ cm/s] | permeability [6] | CC50 [1] | CC50 [3] [µM] |
| --- | --- | --- | --- | --- | --- | --- | --- | --- | --- |
| C=CC(=O)c1ccc(CCCCC)cc1 | 20 | 33.9 | 22.7 | 60.9 µM |  |  |  |  |  |
| CCCCCCc1ccc(C(=O)CCN(C)CCc2ccccc2)cc1 | 2.5 | 1.5 | 18.4 | 3.6 µM | 15 (≈ 5.27 µg/mL) |  |  |  |  |
| CCCCCCc1ccc(NC(=O)/C=C/c2ccccc2)cc1 |  | > 100 |  | > 100 µM |  |  |  |  |  |
| C=C(CC(=O)Nc1ccc(CCCCCC)cc1)C(=O)O | 183 | > 100 | 124 | > 100 µM | 286 (≈ 82.8 µg/mL) | 57 |  |  |  |
| C#CC(=O)Nc1ccc(CCCCCC)cc1 | 8 | 35.1 | 17.1 | 68.9 µM | 60 (≈ 13.8 µg/mL) | 621 |  |  |  |
| CCCCCCc1ccc(NC(=O)/C=C\C(=O)O)cc1 | > 200 | 20.3 | 148 | 17.5 µM | 418 (≈ 115 µg/mL) |  |  |  |  |
| CCCCCCc1ccc(C(=O)CCN(C)CCO)cc1 | 13.2 | 1.6 | 13.2 | 3 µM | 97 (≈ 28.3 µg/mL) |  |  |  |  |
| CCCCCCc1ccc(C(=O)CCN(C)C)cc1 |  | 4.3 |  | […] |  |  |  |  |  |
| CCCCCCc1ccc(C(=O)CCN(C(C)C)C(C)C)cc1 | 15.4 | 2 | 20.7 | 4.1 µM | 55 (≈ 17.5 µg/mL) |  |  |  |  |
| CCCCCCc1ccc(C(=O)CCN2CCOCC2)cc1 | 7.2 | 2.7 | 20.8 | 4.1 µM | 110 (≈ 33.4 µg/mL) |  | 1210 10^-6 cm/s |  |  |
| CCCCCCc1ccc(C(=O)CCN2CCC(C(=O)OC)CC2)cc1 | 8.2 | 3.9 | 19.7 | 6.3 µM | 27 (≈ 9.71 µg/mL) | 145 |  |  |  |
| CCCCCCc1ccc(C(=O)CCN(C)Cc2ccco2)cc1 |  | 12.1 |  | 22.6 µM |  |  |  |  |  |
| CCCCCCc1ccc(C(=O)CCCBr)cc1 | 28.7 | > 100 | 25.3 | > 100 µM | 26 (≈ 8.09 µg/mL) | 58 |  |  |  |
| C#CC(=O)Oc1ccc(CCCCCC)cc1 | 7.9 | 6.2 | 13.9 | 16.7 µM | 18 (≈ 4.15 µg/mL) | 21 |  |  |  |
| CCCCCCc1ccc(C(=O)CCl)cc1 |  | 23.1 |  | 47.7 µM |  |  |  |  |  |
| CCCCCCc1ccc(C(=O)CF)cc1 | 2.4 | > 100 | 69 | > 100 µM | 95 (≈ 21.1 µg/mL) |  |  |  |  |
| CCCCCCc1ccc(C(=O)C2CO2)cc1 (centres undefined) | > 200 | 23.1 | 58 | 47.7 µM | 204 (≈ 47.4 µg/mL) |  | 1117 10^-6 cm/s |  |  |
| C=CC(=O)c1ccc(CCCCCCC)cc1 | 69.2 | 10.5 | 36.7 | 23 µM |  |  |  |  |  |
| C=CC(=O)c1ccc(CCCCCCCC)cc1 | 111 | 11.4 | 50.5 | 21.4 µM |  |  |  |  |  |
| C=CC(=O)Oc1ccc(CCCCC)cc1 | 21.2 | 55.8 | 36.5 | > 100 µM |  |  |  |  |  |
| C=CC(=O)Oc1ccccc1CCCCCC | 14.6 | 8.2 | 19.4 | 39.1 µM |  |  |  |  |  |

| Compound | CC50 ([1]; Homo sapiens, ARO, 48 h) [µM] | IC50 [2] [µM] | CC50 ([3]; Homo sapiens, U2OS, 48 h) [µM] | IC50 [4] | solubility [5] [µM] | Papp [6] [×10⁻⁶ cm/s] | permeability [6] | CC50 [1] | CC50 [3] [µM] |
| --- | --- | --- | --- | --- | --- | --- | --- | --- | --- |
| C=CC(=O)c1ccc(CCCCCC)cc1 |  |  | 10.1 | 28.1 µM and 45.2 µM | 36 (≈ 7.79 µg/mL) | 38 |  | 4.5 µM and 29.5 µM | 18.8 |
| CCCCCCc1ccc(C(=O)/C=C\C(=O)O)cc1 | 5.5 | 17.7 | 57.4 | 19.2 µM | 252 (≈ 65.6 µg/mL) | 66 |  |  |  |
| C=C(C)C(=O)c1ccc(CCCCCCC)cc1 | 10.7 | 23.2 | 18.7 | 52.9 µM | 37 (≈ 9.04 µg/mL) | 43 |  |  |  |
| C=CC(=O)c1ccc(CC(C)(C)C)cc1 | 5.8 | 43.5 | 27.5 | 69.6 µM |  |  |  |  |  |
| C/C=C(\C)C(=O)c1ccc(CCCCCCC)cc1 | > 200 | > 100 | > 200 | > 100 µM | 36 (≈ 9.3 µg/mL) |  |  |  |  |
| CCCCCCc1ccc(C(=O)CC)cc1 |  | > 100 |  | > 100 µM |  |  |  |  |  |
| C=CC(=O)c1ccc(CCCC)cc1 | 9.9 | 66 | 25.6 | 71 µM |  |  |  |  |  |
| CCCCCCc1ccc(NC(=O)CCC(=O)O)cc1 |  | > 100 |  | > 100 µM |  |  |  |  |  |
| CCCCCCc1ccc(NC(=O)C=C(C)C)cc1 | > 200 | > 100 | > 200 | > 100 µM | 37 (≈ 9.6 µg/mL) | 98 |  |  |  |
| C=CC(=O)[C@H]1CC[C@H](CC(C)(C)C)CC1 | 92.8 | 69.1 | 50.2 | 75.6 µM |  |  |  |  |  |
| C=CC(=O)Oc1ccc(CCC)cc1 | 4.8 | 61 | 121 | > 100 µM |  |  |  |  |  |
| CCCC(=O)Nc1cccc2c1CCCC2 | 54.7 | 69.8 | 101 | 85.3 µM |  |  |  |  |  |
| CCCCCCc1ccc(C(=O)CCBr)cc1 | 40.1 | 3 | 17 | 4.2 µM | 85 (≈ 25.3 µg/mL) |  |  |  |  |
| CCCCCCc1ccc(C(=O)CCN(CCCC)CCCC)cc1 | 5.4 | 4.2 | 25.5 | 6.9 µM | 152 (≈ 52.5 µg/mL) |  |  |  |  |
| C/C=C/C(=O)c1ccc(CCCCCCC)cc1 | 1.4 | 7.6 | 11.6 | 18.9 µM | 41 (≈ 10 µg/mL) | 7 |  |  |  |
| CCCCCCCc1ccc(C(=O)C=C(C)C)cc1 | > 200 | > 100 | > 200 | > 100 µM | 24 (≈ 6.2 µg/mL) |  |  |  |  |
| CCCCCCc1ccc(C(=O)CCNCCC)cc1 | 107 | 15.2 | 160 | 25.8 µM | 354 (≈ 97.5 µg/mL) | 254 |  |  |  |
| C=CC(=O)Nc1ccc(CCCCCC)cc1 | 113 | 17.9 | 66.5 | 21.6 µM | 47 (≈ 10.9 µg/mL) | 833 |  |  |  |
| C/C=C/C(=O)Nc1ccc(CCCCCC)cc1 | > 200 | > 100 | > 200 | > 100 µM | 42 (≈ 10.3 µg/mL) | 432 |  |  |  |
| CCCCCCc1ccc(C(=O)CCN(C2CCCCC2)C2CCCCC2)cc1 |  | 12.7 |  | 16.5 µM |  |  |  |  |  |
| CCCCCCCc1ccc(C(=O)/C=C/c2ccccc2)cc1 | > 200 | > 100 | 57 | > 100 µM | 30 (≈ 9.19 µg/mL) |  |  |  |  |
